Test results published in ChEMBL document CHEMBL1140754, “Synthesis and insecticidal evaluation of novel N'-tert-butyl-N'-substitutedbenzoyl-N-5-chloro-6-chromanecarbohydrazide derivatives” (2008).
In brackets after ≈: the same amount, converted by molar mass.

Test system: Mythimna separata
Assay: Larvicidal activity against Oriental armyworm
Type: functional
Method in brief: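 Oriental armyworm (Mythimna separata) larvae dosed by foliar application. Each treatment run in triplicate. LC50 derived by Probit analysis. Reference insecticides were tested under the same conditions.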

## CC(C)(C)N(NC(=O)c1ccc2c(c1Cl)CCCO2)C(=O)c1ccc(Cl)cc1
  LC50: 4.06 µg/mL (≈ 9.64 µM)

## CC(C)(C)N(NC(=O)c1ccc2c(c1Cl)CCCO2)C(=O)c1ccc(Cl)cc1Cl
  LC50: 4.11 µg/mL (≈ 9.02 µM)

## CC(C)(C)N(NC(=O)c1ccc2c(c1Cl)CCCO2)C(=O)c1cc(Cl)cc(Cl)c1
  LC50: 4.11 µg/mL (≈ 9.02 µM)

## CC(C)(C)N(NC(=O)c1ccc2c(c1Cl)CCCO2)C(=O)c1c(Cl)cc(Cl)cc1Cl
  LC50: > 500 µg/mL

## CC(C)(C)N(NC(=O)c1ccc2c(c1Cl)CCCO2)C(=O)c1c(Cl)cc(C(F)(F)F)cc1Cl
  LC50: > 500 µg/mL

## CC(C)(C)N(NC(=O)c1ccc2c(c1Cl)CCCO2)C(=O)c1ccccc1F
  LC50: 4.75 µg/mL (≈ 11.7 µM)

## CC(C)(C)N(NC(=O)c1ccc2c(c1Cl)CCCO2)C(=O)c1ccccc1[N+](=O)[O-]
  LC50: 6.54 µg/mL (≈ 15.1 µM)

## CC(C)(C)N(NC(=O)c1ccc2c(c1Cl)CCCO2)C(=O)c1ccc([N+](=O)[O-])cc1
  LC50: 29.7 µg/mL (≈ 68.8 µM)

## CC(C)(C)N(NC(=O)c1ccc2c(c1Cl)CCCO2)C(=O)c1ccc(F)cc1F
  LC50: 5.69 µg/mL (≈ 13.5 µM)

## CC(C)(C)N(NC(=O)c1ccc2c(c1Cl)CCCO2)C(=O)c1cccc(I)c1
  LC50: 30.2 µg/mL (≈ 58.9 µM)

## COc1ccc(C(=O)N(NC(=O)c2ccc3c(c2Cl)CCCO3)C(C)(C)C)cc1
  LC50: 25.1 µg/mL (≈ 60.1 µM)

## COc1ccc(C(=O)N(NC(=O)c2ccc3c(c2Cl)CCCO3)C(C)(C)C)cc1OC
  LC50: 19.8 µg/mL (≈ 44.2 µM)

## COc1cc(C(=O)N(NC(=O)c2ccc3c(c2Cl)CCCO3)C(C)(C)C)cc(OC)c1OC
  LC50: 42.7 µg/mL (≈ 89.4 µM)

## CCOc1ccc(C(=O)N(NC(=O)c2ccc3c(c2Cl)CCCO3)C(C)(C)C)cc1
  LC50: 215 µg/mL (≈ 500 µM)

## CC(C)(C)N(NC(=O)c1ccc2c(c1Cl)CCCO2)C(=O)c1cccc(Cl)c1
  LC50: 5.98 µg/mL (≈ 14.2 µM)

## Cc1cc(C)cc(C(=O)N(NC(=O)c2ccc3c(c2C)OCCO3)C(C)(C)C)c1
  LC50: 1.4 µg/mL (≈ 3.53 µM)

## CC(C)(C)N(NC(=O)c1ccc2c(c1Cl)CCCO2)C(=O)c1ccccc1
  LC50: 5 µg/mL (≈ 12.9 µM)

## Cc1ccccc1C(=O)N(NC(=O)c1ccc2c(c1Cl)CCCO2)C(C)(C)C
  LC50: 31.3 µg/mL (≈ 78.1 µM)

## Cc1cccc(C(=O)N(NC(=O)c2ccc3c(c2Cl)CCCO3)C(C)(C)C)c1
  LC50: 2.78 µg/mL (≈ 6.93 µM)

## Cc1ccc(C(=O)N(NC(=O)c2ccc3c(c2Cl)CCCO3)C(C)(C)C)c(C)c1
  LC50: 6.14 µg/mL (≈ 14.8 µM)

## COc1cccc(C(=O)N(NC(=O)c2ccc3c(c2Cl)CCCO3)C(C)(C)C)c1
  LC50: 11.4 µg/mL (≈ 27.3 µM)

## CC(C)(C)N(NC(=O)c1ccc2c(c1Cl)CCCO2)C(=O)c1ccc([N+](=O)[O-])cc1Cl
  LC50: 8.47 µg/mL (≈ 18.2 µM)

## Cc1cc(C)c(C(=O)N(NC(=O)c2ccc3c(c2Cl)CCCO3)C(C)(C)C)c(C)c1
  LC50: > 500 µg/mL

## COc1ccccc1C(=O)N(NC(=O)c1ccc2c(c1Cl)CCCO2)C(C)(C)C
  LC50: 10.1 µg/mL (≈ 24.2 µM)

## CC(C)(C)N(NC(=O)c1ccc2c(c1Cl)CCCO2)C(=O)c1cccc([N+](=O)[O-])c1
  LC50: 399 µg/mL (≈ 924 µM)

## Cc1cc(C)cc(C(=O)N(NC(=O)c2ccc3c(c2Cl)OCCO3)C(C)(C)C)c1
  LC50: 1.4 µg/mL (≈ 3.36 µM)

## Cc1ccc(C(=O)N(NC(=O)c2ccc3c(c2Cl)CCCO3)C(C)(C)C)cc1
  LC50: 5.57 µg/mL (≈ 13.9 µM)

## CC(C)(C)N(NC(=O)c1ccc2c(c1Cl)CCCO2)C(=O)c1ccc(I)cc1
  LC50: 43.5 µg/mL (≈ 84.9 µM)

## CC(C)(C)N(NC(=O)c1ccc2c(c1Cl)CCCO2)C(=O)c1ccccc1Cl
  LC50: 10.8 µg/mL (≈ 25.5 µM)

## CC(C)(C)N(NC(=O)c1ccc2c(c1Cl)CCCO2)C(=O)c1ccc(Cl)cc1[N+](=O)[O-]
  LC50: 2.73 µg/mL (≈ 5.85 µM)

## Cc1cc(C)cc(C(=O)N(NC(=O)c2ccc3c(c2Cl)CCCO3)C(C)(C)C)c1 [N'-TERT-BUTYL-N'-(3,5-DIMETHYLBENZOYL)-N-5-CHLORO-6-CHROMANECARBOHYDRAZIDE]
  LC50: 2.25 µg/mL (≈ 5.42 µM)

## CC(C)(C)N(NC(=O)c1ccccc1)C(=O)c1ccccc1 [RH-5849]
  LC50: 24.4 µg/mL (≈ 82.3 µM)

## CCc1ccc(C(=O)NN(C(=O)c2cc(C)cc(C)c2)C(C)(C)C)cc1 [TEBUFENOZIDE]
  LC50: 1.59 µg/mL (≈ 4.51 µM)
